The text below walks through data of ChEMBL document CHEMBL3102767, “Identifying novel targets in renal cell carcinoma: design and synthesis of affinity chromatography reagents” (Bioorg Med Chem, 2014).

SMILES strings stand for the structures. Some results are limits rather than exact numbers.

The nature of assay [1]: Selectivity ratio of IC50 for human RCC4/VHL cells to IC50 for human RCC4 cells. The class given is functional. The method in brief: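 IC50 values from 4-day XTT growth inhibition in RCC4/VHL and parental RCC4 cells (serial dilution from 40 µM top, triplicate); ratio taken as RCC4/VHL IC50 over RCC4 IC50.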
The nature of assay [2]: Cytotoxicity against human RCC4 cells after 4 days by XTT assay. Format: functional, cell-based. Conditions: RCC4, 96 h. The gist of the method:
(§1)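 RCC4 (VHL-null) and RCC4/VHL (VHL reintroduced) cells kept in DMEM plus 10% FCS. After 4 d, media removed; XTT (0.3 mg/mL) with N-methyl dibenzopyrazine methyl sulfate in phenol red-free media added, 1–2 h at 37 °C. IC50 = concentration giving 50% growth inhibition.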
For orientation: Formazan colour is commonly taken as a measure of viable cells.

Assay [3] can be described thus: Cytotoxicity against human RCC4/VHL cells after 4 days by XTT assay. Format: functional, cell-based. The following applies: 96 h. The method in brief:
as §1

By IC50 is commonly meant the concentration that gives 50% inhibition. Low values mean inhibition by little substance, high ones a need for much substance.

Consider `CN1CCN(c2ccc(S(=O)(=O)NCc3ccc(C(=O)Nc4cccnc4)cc3)cc2)CC1`, for which the “Ratio IC50” value in assay [1] is given as over 100. In assay [2], this compound showed an IC50 of under 1 µM.

With `NCCOCCOCCOCCOCCOCCOCCCc1ccc(S(=O)(=O)NCc2ccc(C(=O)Nc3ccccc3)cc2)cc1`, the IC50 in assay [3] and in assay [2] was over 40 µM each time.

In the case of `COc1ccc(S(=O)(=O)NCc2ccc(C(=O)Nc3cccnc3)cc2)cc1OC`, the “Ratio IC50” value in assay [1] was over 100. The compound further gave a concentration for half-maximal inhibition (IC50) in assay [2] of under 1 µM.

In the case of `CCN(c1cccc(C)c1)c1nc(-c2ccnc(-c3cn(CCOCCOCCOCCOCCOCCOCCN)nn3)c2)cs1`, the IC50 in assay [3] and in assay [2] was over 40 µM each time.

With `Cl.O=C(Nc1cccnc1)c1ccc(CNS(=O)(=O)c2ccc(CN3CCOCC3)cc2)cc1`, in assay [1], the “Ratio IC50” value is given as over 100. In addition, the IC50 in assay [2] was under 1 µM.

On to `NCCOCCOCCOCCOCCOCCOCCCc1ccc(S(=O)(=O)NCc2ccc(C(=O)Nc3cccnc3)cc2)cc1`, for which the IC50 in assay [3] was over 40 µM; in assay [2] it was 7.9 µM. The “Ratio IC50” value in assay [1] is given as over 5.

`Cc1cccc(Nc2nc(-c3ccncc3)cs2)c1`: the IC50 is 40 µM in assay [3] and 2.1 µM in assay [2]. Moreover, the “Ratio IC50” value in assay [1] turned out to be 19.

With `CN1CCN(Cc2ccc(S(=O)(=O)NCc3ccc(C(=O)Nc4cccnc4)cc3)cc2)CC1`, in assay [1], the “Ratio IC50” value is listed as over 100. Besides, the IC50 in assay [2] is under 1 µM.

Turning to `Cc1cccc(Nc2nc(-c3ccnc(-c4cn(CCOCCOCCOCCOCCOCCOCCN)nn4)c3)cs2)c1`, the IC50 in assay [3] and in assay [2] was over 40 µM throughout.

With `Cc1cccc(Nc2nc(-c3ccnc(-c4cn(CCCCCCN)nn4)c3)cs2)c1.O=C(O)C(F)(F)F`, the results for the IC50 in assay [3] and in assay [2] were 2.6 µM and 1.7 µM, respectively. Moreover, the “Ratio IC50” value in assay [1] was determined as 1.5.

Consider `Cc1cccc(Nc2nc(-c3ccncc3-c3cn(CCOCCOCCOCCOCCOCCOCCN)nn3)cs2)c1.O=C(O)C(F)(F)F`, for which the IC50 in assay [3] was determined as 3.9 µM; in assay [2] it was 2.9 µM. Moreover, the “Ratio IC50” value in assay [1] was 1.3.

On to `Cn1ccc(-c2cccc(S(=O)(=O)NCc3ccc(C(=O)Nc4cccnc4)cc3)c2)n1`, for which the “Ratio IC50” value in assay [1] was over 100. This compound had an IC50 in assay [2] of under 1 µM.

For the compound `NCCOCCOCCOCCOCCOCCOCC#Cc1ccc(S(=O)(=O)NCc2ccc(C(=O)Nc3cccnc3)cc2)cc1`, the IC50 in assay [3] is over 40 µM; in assay [2], 5.8 µM. The “Ratio IC50” value in assay [1] was over 7.

For `Cc1cccc(S(=O)(=O)NCc2ccc(C(=O)Nc3cccnc3)cc2)c1`, the Ratio IC50 in assay [1] is over 100. Also, in assay [2], the IC50 was under 1 µM.

In the case of `CCN(c1cccc(C)c1)c1nc(-c2ccncc2-c2cn(CCOCCOCCOCCOCCOCCOCCN)nn2)cs1`, the IC50 in assay [3] and in assay [2] was over 40 µM each time.

In the case of `CC(C)(C)c1ccc(S(=O)(=O)NCc2ccc(C(=O)Nc3cccnc3)cc2)cc1`, the IC50 in assay [3] was over 40 µM; in assay [2], 0.16 µM. In assay [1], the “Ratio IC50” value is reported as over 250.
